The source of these data is ChEMBL document CHEMBL1833891, “New inhibitors of colony spreading in Bacillus subtilis and Bacillus anthracis” (Bioorg Med Chem Lett, 2011).

In assay [1] the test system is Bacillus subtilis. Briefly: Antibacterial activity against Bacillus subtilis NCIB 3610 DS1677 harboring marker-less hag mutant assessed as inhibition of surface colony-spreading at 15 ug/ml after overnight incubation at 32 degree C relative to control. In kind it is functional. Conditions: subsp. subtilis str. NCIB 3610 DS1677. A digest of the protocol:
(§1)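 DS1677 inoculated at the centre of Tryptic soy broth soft agar (7 g L⁻¹) containing compound, incubated, then average colony diameter measured. % inhibition of spreading is relative to a DMSO control. Duplicate or triplicate, with the assay repeated if replicates differed by >10% in diameter. NPG isomers at 30 µg mL⁻¹, other compounds at 15 µg mL⁻¹.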

Assay [2] deals with Bacillus subtilis. Briefly: Antibacterial activity against Bacillus subtilis NCIB 3610 DS1677 harboring marker-less hag mutant assessed as inhibition of surface colony-spreading at 30 ug/ml after overnight incubation at 32 degree C relative to control. In kind it is functional. The settings on record: subsp. subtilis str. NCIB 3610 DS1677. A digest of the protocol: as §1
Assay [3] deals with Bacillus subtilis. Briefly: Antibacterial activity against Bacillus subtilis NCIB 3610 DS1677 harboring marker-less hag mutant assessed as inhibition of surface colony-spreading at 75 ug/ml after 24 hrs relative to control. In kind it is functional. The settings on record: subsp. subtilis str. NCIB 3610 DS1677. In short, it runs like this: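 Marker-less hag mutant DS1677 on MK agarose (semi-solid, complete defined nutrients) plates containing 75 µg mL⁻¹ compound in DMSO. Control plates contained 75 µg mL⁻¹ DMSO. Colony spreading compared with control.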

The test system of the next assay is Proteus mirabilis. Briefly: Antibacterial activity against Proteus mirabilis 7002 assessed as inhibition of swarming by plate swarm assay. In kind it is functional, organism-based. A digest of the protocol: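 Proteus plate swarm assay. Each compound at 75 µg mL⁻¹ in the plate, with swarming judged by visible effect.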
In assay [4] the test system is Bacillus anthracis. The assay can be described thus: Antibacterial activity against Bacillus anthracis Sterne assessed as inhibition of surface colony-spreading after overnight incubation. In kind it is functional, organism-based.
Assay [5] relates to Bacillus subtilis. Briefly: Antibacterial activity against Bacillus subtilis NCIB 3610 DS1677 harboring marker-less hag mutant assessed as inhibition of surface colony-spreading after 16 hrs relative to control. In kind it is functional. The settings on record: subsp. subtilis str. NCIB 3610 DS1677, 16 h. A digest of the protocol: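 B. subtilis hag deletion strain DS1677: 3 µL of an overnight LB culture spotted on Tryptic soy broth agar (7 g L⁻¹), dried 3–4 h, with graded inhibitor levels. Plates in duplicate, grown 16 h at 32 °C. IC50 derived from measured colony diameters.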

For assay [6], the system named is Bacillus anthracis. Briefly: Antibacterial activity against Bacillus anthracis Sterne assessed as inhibition of surface colony-spreading at 75 ug after overnight incubation. The assay is classed as functional, organism-based.
The subject of assay [7] is Bacillus subtilis. Briefly: Antibacterial activity against erythromycin-lincomycin resistant Bacillus subtilis NCIB 3610 DS64 harboring hag deletion mutant assessed as inhibition of surface colony-spreading at 75 ug/ml after 24 hrs relative to control. The assay is classed as functional. Conditions: subsp. subtilis str. NCIB 3610 DS64. A digest of the protocol: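 hag mutant DS64 (MLS antibiotic marker) inoculated at the centre of MK agarose plates with or without 75 µg mL⁻¹ compound, grown 24 h at 37 °C. Surface film spreading scored against the untreated plate.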

The source made the active and inactive calls. The calls are words filed in the database; no cut-off is given here.

In general, inhibition refers to the drop in the measured response relative to a control, in per cent. On to `CS(=O)(=O)c1ccccc1[C@@H](O)[C@@H](O)CO`, for which, in the assay with Bacillus subtilis [1], the inhibition at 15 µg/mL was 0%.

With `O=[N+]([O-])c1ccc([C@@H](O)[C@H](O)CO)cc1`, the inhibition at 30 µg/mL in the assay with Bacillus subtilis [2] came out at 16.1%. In addition, the inhibition entry with Bacillus subtilis [3] is “inactive”. Also, the inhibition entry with Proteus mirabilis was “Active”.

As for `C=C[C@H](O)c1ccc(S(C)(=O)=O)cc1`, in the assay on Bacillus subtilis [1], the inhibition at 15 µg/mL was 21.3%.

Take `CO[C@H](c1ccc(S(C)(=O)=O)cc1)[C@@H](O)CO`: in the assay on Bacillus subtilis [1], the inhibition at 15 µg/mL was 0%.

Regarding `COC[C@H](OC)[C@H](OC)c1ccc(S(C)(=O)=O)cc1`, the inhibition at 15 µg/mL with Bacillus subtilis [1] was found to be 18.5%.

What is called IC50 is the point on the concentration scale where inhibition reaches its midpoint. Regarding `O=[N+]([O-])c1ccc([C@@H](O)[C@@H](O)CO)cc1`, in the assay with Bacillus subtilis [2], the inhibition at 30 µg/mL stood at 24.8%. Also, the results for the IC50 in the assay on Bacillus anthracis [4] and with Bacillus subtilis [5] were > 150 µM and 122 µM, respectively. Besides, the inhibition result in the assay with Bacillus subtilis [3] and in the assay on Proteus mirabilis was “Active” in each case.

For the compound `OCC(O)C(O)c1ccccc1` (mixture of isomers), the inhibition at 15 µg/mL with Bacillus subtilis [1] amounted to 12.9%.

As for `CS(=O)(=O)c1ccc([C@H](O)[C@H](O)CO)cc1`, in the assay on Bacillus subtilis [1], the inhibition at 15 µg/mL amounted to 1.6%.

Take `CS(=O)(=O)c1ccc([C@@H](O)[C@@H](O)CO)cc1`: in the assay with Bacillus anthracis [4], the IC50 came to 12 µM. Further, the inhibition at 15 µg/mL in the assay with Bacillus subtilis [1] came to 95.3%. The inhibition entry with Bacillus anthracis [6] was “Active”.

For the compound `COC[C@H](O)[C@H](OC)c1ccc(S(C)(=O)=O)cc1`, the inhibition at 15 µg/mL with Bacillus subtilis [1] was 0%.

As for `COC[C@H](O)[C@H](O)c1ccc(S(C)(=O)=O)cc1`, the inhibition at 15 µg/mL with Bacillus subtilis [1] came out at 10.1%.

As for `O=[N+]([O-])c1ccc([C@H](O)[C@@H](O)CO)cc1`, the inhibition at 30 µg/mL in the assay on Bacillus subtilis [2] came to 0%. The inhibition result with Bacillus subtilis [3] and in the assay with Proteus mirabilis was “inactive” each time.

Take `O=[N+]([O-])c1ccc([C@H](O)[C@H](O)CO)cc1`: the inhibition at 30 µg/mL in the assay with Bacillus subtilis [2] came to 1.5%. For the same compound, the inhibition entry in the assay with Bacillus subtilis [3] and in the assay on Proteus mirabilis was “inactive” in each case.

In the case of `CS(=O)(=O)c1ccc([C@H](O)[C@@H](O)CO)cc1`, in the assay on Bacillus subtilis [1], the inhibition at 15 µg/mL is 0%.

With `CS(=O)(=O)c1cccc(C(O)C(O)CO)c1` (mixture of isomers), in the assay with Bacillus subtilis [1], the inhibition at 15 µg/mL turned out to be 10.5%.

Consider `NS(=O)(=O)c1ccc(C(O)C(O)CO)cc1` (mixture of isomers), for which the inhibition at 15 µg/mL in the assay with Bacillus subtilis [1] was 4.5%.

For the compound `CSc1ccc(C(O)C(O)CO)cc1` (mixture of isomers), the inhibition at 15 µg/mL in the assay with Bacillus subtilis [1] is 0%.

On to `CS(=O)(=O)c1ccc([C@@H](O)[C@H](O)CO)cc1`, for which the inhibition at 15 µg/mL in the assay on Bacillus subtilis [1] amounted to 69.1%. The inhibition entry in the assay on Bacillus anthracis [6] is “Active”.

On to `O=[N+]([O-])c1ccc(C(O)C(O)CO)cc1` (stereo not given), for which, in the assay on Bacillus subtilis [7], the inhibition result was “Active”.

As for `CS(=O)(=O)Oc1ccc(C(O)C(O)CO)cc1` (mixture of isomers), the inhibition at 15 µg/mL in the assay on Bacillus subtilis [1] turned out to be 11.5%.

Regarding `COC(=O)c1ccc(C(O)C(O)CO)cc1` (mixture of isomers), the inhibition at 15 µg/mL in the assay with Bacillus subtilis [1] worked out at 0%.

Turning to `OCC(O)C(O)c1ccc(O)cc1` (mixture of isomers), the inhibition at 15 µg/mL with Bacillus subtilis [1] is 12.9%.
